For 95 compounds, cytotoxicity results are on record in ChEMBL document CHEMBL4513216, “Probing the Open Global Health Chemical Diversity Library for Multistage-Active Starting Points for Next-Generation Antimalarials” (ACS Infect Dis, 2020).

SMILES strings stand for the structures.

This series is described as follows: Toxicity liver stage against HepG2, at 10uM. Format: cell-based. Also noted: test concentration 10 uM, cell line HepG2-A16-CD81EGFP. The conditions noted are these: human, HepG2-A16-CD81EGFP cells; read-out: INHIBITION
In short, it runs like this: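 Uninfected HepG2-A16-CD81EGFP cells, 3 × 10^3 per well, 1536-well, plated on prespotted compound at 10 μM final, parasite-free screening media added to match infected plates; puromycin 10 μM positive, DMSO 0.5% negative; run in parallel with 48 h PbLuc assay at 37 °C, 5% CO2; viability by CellTiter-Glo luminescence, normalized to controls.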
With `Cc1ccc(-c2nc(CSCCC(=O)NC(N)=O)co2)cc1`, the cytotoxicity at 10 µM was -2.69%. In the case of `O=C(Nc1cc(C(F)(F)F)ccc1Cl)c1ccc(N2CCCC2)nn1` it was -4.43%; in that of `c1ccc(NC[C@@H]2CCC[C@@H]3CN(Cc4cccnc4)C[C@@H]32)nc1`, 2.78%. In the case of `CNc1nc(CNC(=O)Nc2ccccc2-c2noc(C)n2)cs1` it was -6.56%; in that of `CCc1ccc(CN2CC[C@H]3[C@H]2CC(=O)N3Cc2cccc(C)n2)o1`, -2.19%; in that of `CNS(=O)(=O)CCCN1CCCCCC1c1ccc(C)o1` (stereo not given), -7.58%. In the case of `COCCCN(C)c1cc(C(F)(F)F)nc(-c2cccnc2)n1` it was -4.83%. In the case of `COc1ccccc1OCCN1CCCCC1Cn1cncn1` (stereo not given), the cytotoxicity at 10 µM is -32.7%.

Turning to `Cn1cc(C(=O)N2C[C@@H]3COC[C@]3(COCc3cccnc3)C2)cn1`, the cytotoxicity at 10 µM is -0.8%. As for `CN(C)CC1CSCCCN1S(=O)(=O)c1ccc(C(F)(F)F)cc1` (stereo not given), the cytotoxicity at 10 µM was -6.71%. As for `Cc1cccc(NC(=O)NC2CCN(C3CCOC3)CC2)c1` (stereo not given), the cytotoxicity at 10 µM was found to be 4.24%.

With `COc1ccc(C(C(=O)O)N2CCCN(C3CCCC3)CC2)cc1OC` (stereo not given), the cytotoxicity at 10 µM was 7.44%. For the compound `CN1CC(=O)N(C2CCC2)Cc2c(NC3CCNCC3)ncnc21`, the cytotoxicity at 10 µM was determined as 8.77%.

In the case of `CN(C)CCN1CC[C@@H]2[C@@H]1CCN2C(=O)c1cccc(Cl)c1`, the cytotoxicity at 10 µM is -84%. Regarding `Cc1ccc(CN(Cc2ccccn2)C(=O)CCC2CCCN(C)C2)s1` (stereo not given), the cytotoxicity at 10 µM came out at 18.3%.

Consider `COc1cn(CC(=O)N2CCN(c3ccc(F)cc3)CC2)c(C)cc1=O`, for which the cytotoxicity at 10 µM came out at 2.29%. In the case of `Cc1c(S(=O)(=O)NCC(C)Cn2cc(Cl)cn2)cnn1C` (stereo not given) it was 0.446%; in that of `O=c1c(NCCc2ccc(O)cc2)c(NCc2ccncc2)c1=O`, -5.46%; in that of `CC(C)=CCN(C)C1CCCN(Cc2noc(C)n2)C1` (stereo not given), -19.6%.

Turning to `CCCS(=O)(=O)N1CCC2(CC1)COCCN(C(C)=O)C2`, the cytotoxicity at 10 µM stood at 15.9%. As to `Cc1nc(C)n(C2CCCN(C(=O)COc3cccc(C#N)c3)C2)n1` (stereo not given), the cytotoxicity at 10 µM came out at 1.08%.

`COc1ncc(-c2cc(NC3CCCC3)nc3[nH]ccc23)c(OC)n1`: the cytotoxicity at 10 µM turned out to be 16.3%. As for `CCOc1ccc(Cl)c(C(=O)N2CCN(C(=O)c3ccoc3C)CC2)n1`, the cytotoxicity at 10 µM was -6.69%. In the case of `Cc1nn(C(C)(C)C)c(=O)n1CC(=O)NCC(F)(F)F` it was -1.32%; in that of `O=C(NC1CC1)[C@@H]1CCO[C@@H]2CCN(CCc3ccccc3)C[C@@H]21`, 3.6%; in that of `CC(=O)N1[C@H](CN(C)C)C[C@@H]2CN(c3ncc(F)cn3)CC[C@@H]21`, 5.56%. With `O=C(c1cccnc1)N1Cc2ccccc2OCC1Cn1ccnc1` (stereo not given) the figure was 1.68%. Regarding `Cc1ccc(Cl)cc1NC(=O)Cn1cc(C(=O)O)ccc1=O`, the cytotoxicity at 10 µM was -1.45%.

Take `COc1ccc(NCc2nc(=O)n(CCC(C)C)[nH]2)cc1`: the cytotoxicity at 10 µM was -2.9%.

With `CN(CCOCC1CC1)C(=O)Nc1ccc(C#N)c(Cl)c1`, the cytotoxicity at 10 µM was -11.1%. As for `O=C(Nc1ccccc1F)C1CSCN1C(=O)CCc1ccco1` (stereo not given), the cytotoxicity at 10 µM was -4.31%.

For the compound `Fc1ccccc1-c1nnn(CCCc2nn[nH]n2)n1`, the cytotoxicity at 10 µM is -4.3%. In the case of `Nc1c(N2CCCCC2)ncnc1N1CCOCC1` it was 3.66%; in that of `COc1ccccc1Oc1ncccc1CNC(=O)[C@H](C)O`, -2.64%. `O=C(NCCN1CCOCC1)c1ccn(COc2ccc(F)cc2)n1`: the cytotoxicity at 10 µM turned out to be 6.17%.

For the compound `O=C(Cc1cccs1)NCC1(O)CCSC1` (stereo not given), the cytotoxicity at 10 µM was -9.66%. `Cc1cc(CNCc2c(C(C)C)nn(C)c2N2CCOCC2)no1`: the cytotoxicity at 10 µM was 16.5%. Take `Cc1cnn(CC2CN(c3ccc(C#N)cn3)CCO2)c1` (stereo not given): the cytotoxicity at 10 µM is -1.26%. Consider `COc1ccccc1CNC1(CCO)CCOCC1`, for which the cytotoxicity at 10 µM was 20.5%. With `CC(C)n1ccnc1CN1CCOC(CCc2ccccc2)C1` (stereo not given) the figure was -132%; with `Cc1ccc(NC(C(N)=O)c2ccc(F)cc2)cc1` (stereo not given), 9.19%. In the case of `N#Cc1ccccc1CN1C[C@@H]2CC[C@H]1CN(C(=O)c1cccnc1)C2` it was -0.849%; in that of `CC(C)c1nccn1C(C)C(=O)N1CCN(S(C)(=O)=O)CC1` (stereo not given), -4.32%; in that of `Cc1cnn(CC2CCCN2C(=O)c2ccc(Cl)cc2F)c1` (stereo not given), -19%. With `Cc1ccc(C(=O)N2CCC3(CCC(=O)N(CC(C)O)C3)CC2)c(O)c1` (stereo not given) the figure was 11%.

In the case of `COc1ccc(CNC(C)Cn2cccn2)c(OC)c1OC` (stereo not given), the cytotoxicity at 10 µM is -8.17%. In the case of `COc1c(C2CCCN2c2ncnc3c2CCC3)c(C)nn1C` (stereo not given) it was 10.5%; in that of `CCN(C(=O)c1ccc(-n2ncc(C#N)c2N)cc1)C1CCCC1`, -13%; in that of `O=C(COC[C@H]1CC[C@H]2[C@H](CCN2c2ncccn2)O1)N1CCCC1`, -7.41%.

As for `O=C(Cc1ccccc1C(F)(F)F)N1CCC2(CC1)OCCCC2O` (stereo not given), the cytotoxicity at 10 µM is -2.62%. In the case of `Cc1nn(C)cc1C(=O)Nc1cccc(CN2CCC(CO)CC2)c1` it was -10.2%.

For the compound `CN1CCC(c2n[nH]c(=O)n2-c2cccc(Cl)c2)CC1`, the cytotoxicity at 10 µM worked out at 33.9%. In the case of `Cc1ccc(S(N)(=O)=O)cc1C(=O)NCC1Cc2ccccc2O1` (stereo not given) it was 3.04%.

Take `COc1cccc(N2CCN(Cc3nccc(OC)c3OC)CC2=O)c1`: the cytotoxicity at 10 µM was 3.63%.

As to `COCC1CN(C(=O)Cc2cccc(F)c2)Cc2ccnn2C1` (stereo not given), the cytotoxicity at 10 µM is -73%. With `CN1CCN(C(=O)C2CCN(c3cccnn3)CC2)CC1` the figure was -0.353%; with `CC(C)CN1C[C@H]2CCN(c3ncccn3)CC[C@H]2S1(=O)=O`, -11.2%. In the case of `CCCOc1ccc(C(=O)N2CCN3CCNC(=O)C3C2)cc1Cl` (stereo not given) it was -1.65%. With `CC(CN1CCOCC1)OC(=O)c1ccccc1Cl` (stereo not given) the figure was -4.52%; with `O=C(NCCCN1CCOCC1)c1ccn(COc2ccc(F)cc2)n1`, 7.16%. `CN(CC1CCOCC1)C(C(=O)O)c1cccc(F)c1F` (stereo not given): the cytotoxicity at 10 µM was 6.89%. With `CC(=O)N1CCN(C(=O)c2[nH]nnc2Nc2ccccc2F)CC1` the figure was 2.1%. As to `Cc1cn2nc(N3CCN(Cc4nc(C(C)C)no4)CC3)sc2n1`, the cytotoxicity at 10 µM was -7.27%. Take `COc1ccc(C)cc1NC(=O)Nc1cnc(O)nc1O`: the cytotoxicity at 10 µM is -3.79%. With `CN(C)C(=O)CN1CCC(c2nnc(Cn3cccn3)n2C2CC2)CC1` the figure was -6.65%; with `CC(Cn1ccnc1)NC(=O)NCCc1ccccn1` (stereo not given), -6.05%. Take `c1coc(CN2CCO[C@H]3[C@H](OCC4CC4)CC[C@@H]32)c1`: the cytotoxicity at 10 µM came out at 5.22%. With `COc1ccc(C(=O)NCCCC2(C3OCCO3)CCOCC2)cc1` the figure was 3.05%; with `COc1ccc([C@@H]2CN(C(=O)CCC(F)(F)F)C[C@H]2NC(C)=O)cc1`, 2.12%.

In the case of `NC(=O)C1CN(c2ccc3cc(Br)ccc3n2)CCO1` (stereo not given), the cytotoxicity at 10 µM stood at 4.94%.

As to `Cc1cc(CN2C[C@@H]3COC[C@]3(CNS(C)(=O)=O)C2)no1`, the cytotoxicity at 10 µM was -71.2%. Turning to `CNS(=O)(=O)c1csc(C(=O)N(C)Cc2ccccc2C)c1`, the cytotoxicity at 10 µM was found to be 6.78%. With `CCC(=O)NCc1cc(Br)ccc1OC(F)F` the figure was 17.2%; with `COc1c(C)cnc(CN(C)C(=O)c2ccc(C3CCCO3)s2)c1C` (stereo not given), 9.5%; with `Cc1nn(C)c(C)c1C1CCCN1CC(=O)Nc1nccs1` (stereo not given), -21.6%. As to `O=C(c1cccnc1)N1CCC2(CC1)CCN(Cc1ccccn1)C2=O`, the cytotoxicity at 10 µM is 2.78%. As to `O=C1CC(NS(=O)(=O)N2CCOCC2)CN1Cc1ccccc1` (stereo not given), the cytotoxicity at 10 µM came out at 4.19%. For `CC(C)NC1CCN(CCc2ccc3c(c2)CCO3)CC1`, the cytotoxicity at 10 µM was -21.8%. On to `COCc1cn(C2CCN(Cc3ccc(Cl)s3)CC2)nn1`, for which the cytotoxicity at 10 µM turned out to be 5.43%. With `O=C(c1ccno1)N1CCO[C@@H]2CC(COCc3ccccn3)C[C@H]21` (stereo not given in full) the figure was -103%; with `CC(C)c1nccc([C@H]2C[C@@H]3CCN(Cc4ccco4)C[C@H]3O2)n1`, -5.25%. Regarding `COCc1cc(N(Cc2ccsc2)C2CC2)n2ncnc2n1`, the cytotoxicity at 10 µM is -3.75%. `CC(O)CN(C)c1cc(C(F)(F)F)nc(-c2cccnc2)n1` (stereo not given): the cytotoxicity at 10 µM is -6.68%. For the compound `Cc1cc(N2C[C@H](C3CC3)[C@@H](N)C2)nc(N2CCCCC2)n1`, the cytotoxicity at 10 µM was -15.6%. `Cn1c(C2CC2)nc2c1CCN(CCc1ccccn1)C2`: the cytotoxicity at 10 µM was determined as 4.59%.

For `Cc1cnc(C(=O)NC(COCC(C)C)c2ccco2)cn1` (stereo not given), the cytotoxicity at 10 µM is -19.6%. With `CCN(C)c1ncnc2c1CCN(Cc1csc(C)n1)CC2` the figure was -1.13%; with `CC(C)=CCN1CCC2(CC1)c1ccccc1[C@@H](N1CCSCC1)[C@@H]2O`, 7.25%.

Take `O=C(CCN1CCCC1=O)NCc1cccnc1Oc1ccccc1`: the cytotoxicity at 10 µM was -7.47%.

For `C[C@@H]1CN(Cc2ccccc2)CCN1C(=O)NCc1nccs1`, the cytotoxicity at 10 µM is -142%. With `CCOC1CCN(CCc2nc(-c3cccc(Cl)c3)no2)CC1` the figure was -0.139%. Take `Cc1ocnc1C(=O)N1CCC(c2nccn2Cc2ccncc2)CC1`: the cytotoxicity at 10 µM is -8.26%. `Cc1c(CNC(=O)c2cn(CCC3CCCCN3)nn2)cnn1C` (stereo not given): the cytotoxicity at 10 µM was -3.44%. With `O=C(CNc1cccc(S(=O)(=O)C(F)F)c1)Nc1ccccc1` the figure was -48.4%; with `CCc1nc(C2CCCN2C(=O)c2ccc3c(c2)nnn3CC)no1` (stereo not given), 4.5%.
